According to ChEMBL document CHEMBL3102726, “Synthesis of tricyclic fused coumarin sulfonates and their inhibitory effects on LPS-induced nitric oxide and PGE2 productions in RAW 264.7 macrophages” (Bioorg Med Chem Lett, 2014):
Activity calls are given as the source filed them. The calls are words filed in the database; no cut-off is given here.

Tests used:
[1] = tested on: RAW264.7; test: Antiinflammatory activity against mouse RAW264.7 cells assessed as inhibition of LPS-induced NO production at 5 uM after 24 hrs by Griess assay; assay type: functional
How it was run: (§1)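 Single-concentration NO assay: test compounds at 5 µM, reference L-NIL at 20 µM, in LPS-stimulated RAW 264.7 cells. Nitrite in the medium was measured by Griess reaction (A540). Values are means ± SD of three independent experiments.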

[2] = tested on: RAW264.7; test: Antiinflammatory activity against mouse RAW264.7 cells assessed as inhibition of LPS-induced PGE2 production administered 1 hr prior to LPS-challenge measured after 24 hrs by EIA; assay type: functional, cell-based
How it was run: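 Cells were pretreated for 1 h with compound at 0.1, 1, 10, 100 or 1000 nM, then given LPS (10 ng/mL) for 24 h. PGE₂ in culture media was quantified by EIA kit. Values are means ± SD of three independent experiments; ANOVA with Dunnett's post hoc test.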

[3] = tested on: RAW264.7; test: Antiinflammatory activity against mouse RAW264.7 cells assessed as inhibition of LPS-induced NO production after 24 hrs by Griess assay; assay type: functional, cell-based; details: RAW264.7, 24 h
How it was run: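 Cells were plated at 4 × 10⁵/well in DMEM with 10% FBS at 37 °C, 5% CO₂. They were incubated 24 h with LPS (1 µg/mL) plus compound at 1.60–100 µM. Medium was mixed 1:1 with Griess reagent (sulfanilamide/naphthylethylenediamine in phosphoric acid) for 10 min at room temperature, then A540 was read against fresh medium blanks.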

[4] = tested on: RAW264.7; test: Cytotoxicity against mouse RAW264.7 cells after 24 hrs by MTT assay; assay type: cell-based; details: RAW264.7, 24 h
How it was run: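 Cells were seeded at 10⁵/well and exposed to various concentrations of compound for 24 h. Viability was read by colorimetric MTT assay.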

[5] = tested on: RAW264.7; test: Antiinflammatory activity against mouse RAW264.7 cells assessed as inhibition of LPS-induced PGE2 production at 5 uM administered 1 hr prior to LPS-challenge measured after 24 hrs by EIA; assay type: functional
How it was run: (§2)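 Single-concentration PGE₂ assay in LPS-stimulated RAW 264.7 cells: test compounds at 5 µM, reference NS398 at 3 µM. PGE₂ in culture media was quantified by EIA. Values are means ± SD of three independent experiments.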

[6] = tested on: RAW264.7; test: Ratio of NS398 IC50 to compound IC50 for mouse RAW264.7 cells; assay type: functional
[7] = tested on: RAW264.7; test: Antiinflammatory activity against mouse RAW264.7 cells assessed as inhibition of LPS-induced NO production at 20 uM after 24 hrs by Griess assay; assay type: functional; details: RAW264.7, 24 h; how it was run: as §1
[8] = tested on: RAW264.7; test: Antiinflammatory activity against mouse RAW264.7 cells assessed as inhibition of LPS-induced iNOS protein expression administered 1 hr prior to LPS-challenge measured after 24 hrs by SDS-PAGE analysis; assay type: functional, cell-based
How it was run: (§3)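 RAW 264.7 macrophages were pretreated for 1 h with or without 0.01, 0.1, 0.5, 1, 5 or 10 µM compound, then stimulated with LPS (10 ng/mL) for 24 h. Cell lysates were run on SDS–PAGE and transferred to PVDF. Blots were probed with iNOS and COX-2 antibodies, with β-actin as internal control.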

[9] = tested on: RAW264.7; test: Antiinflammatory activity against mouse RAW264.7 cells assessed as inhibition of LPS-induced COX2 protein expression administered 1 hr prior to LPS-challenge measured after 24 hrs by SDS-PAGE analysis; assay type: functional, cell-based; how it was run: as §3
[10] = molecular target: T1, Prostaglandin G/H synthase 2 (Homo sapiens) (UniProt P35354); test: Inhibition of LPS-induced recombinant COX2 (unknown origin) activity expressed in mouse RAW264.7 cells at 0.1 to 5 uM after 10 mins; assay type: cell-based
T1 sequence (whole entry): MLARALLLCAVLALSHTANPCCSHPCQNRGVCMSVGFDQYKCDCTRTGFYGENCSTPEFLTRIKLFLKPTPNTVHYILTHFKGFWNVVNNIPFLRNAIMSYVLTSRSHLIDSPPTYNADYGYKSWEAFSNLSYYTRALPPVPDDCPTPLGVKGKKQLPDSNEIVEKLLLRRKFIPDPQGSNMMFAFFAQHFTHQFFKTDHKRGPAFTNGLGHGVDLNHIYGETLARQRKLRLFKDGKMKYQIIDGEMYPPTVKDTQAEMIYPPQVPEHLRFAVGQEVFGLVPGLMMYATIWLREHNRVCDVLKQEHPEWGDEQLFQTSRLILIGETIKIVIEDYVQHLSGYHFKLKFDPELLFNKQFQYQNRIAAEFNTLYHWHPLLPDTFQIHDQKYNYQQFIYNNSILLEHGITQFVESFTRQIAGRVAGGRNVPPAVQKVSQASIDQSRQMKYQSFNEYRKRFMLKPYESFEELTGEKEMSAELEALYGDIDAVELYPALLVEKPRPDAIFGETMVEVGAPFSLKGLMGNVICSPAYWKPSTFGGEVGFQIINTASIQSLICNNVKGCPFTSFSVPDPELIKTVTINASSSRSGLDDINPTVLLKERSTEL

[11] = tested on: RAW264.7; test: Ratio of L-NIL IC50 to compound IC50 for mouse RAW264.7 cells; assay type: functional
[12] = molecular target: T2, Nitric oxide synthase, inducible (Mus musculus) (UniProt P29477); test: Inhibition of LPS-induced iNOS activity in mouse RAW264.7 cells at 1 to 10 uM after 12 hrs
T2 sequence (whole entry): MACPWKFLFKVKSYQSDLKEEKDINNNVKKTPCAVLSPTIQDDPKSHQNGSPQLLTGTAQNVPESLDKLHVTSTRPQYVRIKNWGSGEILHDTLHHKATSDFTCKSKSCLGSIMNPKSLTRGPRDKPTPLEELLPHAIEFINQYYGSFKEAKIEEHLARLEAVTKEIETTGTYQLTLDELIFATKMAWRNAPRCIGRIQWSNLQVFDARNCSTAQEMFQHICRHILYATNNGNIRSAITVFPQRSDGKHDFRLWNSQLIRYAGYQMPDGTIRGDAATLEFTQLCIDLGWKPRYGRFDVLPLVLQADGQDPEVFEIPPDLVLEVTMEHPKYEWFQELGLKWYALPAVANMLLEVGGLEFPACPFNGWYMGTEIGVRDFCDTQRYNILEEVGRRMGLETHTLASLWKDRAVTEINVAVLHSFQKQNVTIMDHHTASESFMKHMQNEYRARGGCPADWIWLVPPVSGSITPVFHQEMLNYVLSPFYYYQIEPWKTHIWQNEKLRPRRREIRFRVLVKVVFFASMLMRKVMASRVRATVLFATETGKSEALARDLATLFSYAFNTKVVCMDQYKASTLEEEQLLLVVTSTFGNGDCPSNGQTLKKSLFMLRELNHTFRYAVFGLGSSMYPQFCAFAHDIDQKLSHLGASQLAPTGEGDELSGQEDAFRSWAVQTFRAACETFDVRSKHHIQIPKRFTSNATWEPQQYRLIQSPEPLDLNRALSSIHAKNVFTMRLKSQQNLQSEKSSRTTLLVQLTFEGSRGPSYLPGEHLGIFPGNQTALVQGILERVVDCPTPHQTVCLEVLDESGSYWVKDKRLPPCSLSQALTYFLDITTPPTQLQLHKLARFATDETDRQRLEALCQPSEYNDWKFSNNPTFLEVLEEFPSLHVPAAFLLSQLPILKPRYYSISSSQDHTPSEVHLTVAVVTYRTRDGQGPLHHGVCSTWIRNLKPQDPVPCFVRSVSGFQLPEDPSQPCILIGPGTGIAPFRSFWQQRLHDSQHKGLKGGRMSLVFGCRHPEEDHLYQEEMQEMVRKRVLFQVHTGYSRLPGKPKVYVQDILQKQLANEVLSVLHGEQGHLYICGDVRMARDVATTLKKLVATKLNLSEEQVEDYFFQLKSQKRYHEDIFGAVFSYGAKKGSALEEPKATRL

[13] = tested on: RAW264.7; test: Antiinflammatory activity against mouse RAW264.7 cells assessed as inhibition of LPS-induced NO production administered 1 hr prior to LPS-challenge measured after 24 hrs by Griess assay; assay type: functional, cell-based
How it was run: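 RAW 264.7 cells were grown in DMEM with 10% FBS, penicillin and streptomycin at 37 °C under 5% CO2, then plated at 4 × 10^5 cells/well. Culture medium was mixed 1:1 with Griess reagent (equal volumes of 1% sulfanilamide in 5% phosphoric acid and 0.1% naphthylethylenediamine·HCl) for 10 min at room temperature, and nitrite was read at 540 nm against fresh-medium blanks.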

[14] = tested on: RAW264.7; test: Antiinflammatory activity against mouse RAW264.7 cells assessed as inhibition of LPS-induced PGE2 production at 3 uM administered 1 hr prior to LPS-challenge measured after 24 hrs by EIA; assay type: functional, cell-based; how it was run: as §2

Row | Compound | inhibition [1] | IC50 [2] | IC50 [4] | inhibition [5] | also measured
1 | O=c1oc2cc(OS(=O)(=O)c3ccc(C(F)(F)F)cc3)ccc2c2c1CCCCCC2 | Active | 0.00604 µM | > 100 µM |  | IC50 [3]: 75.3 µM
2 | CCS(=O)(=O)Oc1ccc2c3c(c(=O)oc2c1)CCCCC3 | Active |  | 23.4 µM | Active | 
3 | CCCS(=O)(=O)Oc1ccc2c3c(c(=O)oc2c1)CCCCCC3 | Active | 0.00402 µM | 9.2 µM | Active | Ratio IC50 [6]: 1.74; IC50 [3]: 10 µM
4 | O=c1oc2cc(OS(=O)(=O)c3ccccc3)ccc2c2c1CCCCCC2 | Active |  | > 100 µM |  | 
5 | CC(=N)NCCCC[C@H](N)C(=O)O [L-NIL] |  |  |  |  | inhibition at 20 µM [7]: 50%; IC50 [3]: 20.1 µM
6 | O=c1oc2cc(OS(=O)(=O)c3ccccc3)ccc2c2c1CCCCC2 | Active |  | > 100 µM | Active | 
7 | O=c1oc2cc(OS(=O)(=O)C3CC3)ccc2c2c1CCCCC2 | Active |  | 20.3 µM | Active | 
8 | O=c1oc2cc(OS(=O)(=O)C3CC3)ccc2c2c1CCCCCC2 | Active |  | 10.5 µM | Active | 
9 | Cc1ccc(S(=O)(=O)Oc2ccc3c4c(c(=O)oc3c2)CCCCC4)cc1 | Active |  | > 100 µM | Active | 
10 | Cc1ccc(S(=O)(=O)Oc2ccc3c4c(c(=O)oc3c2)CCCCCC4)cc1 | Active | 0.00675 µM | > 100 µM | Active | IC50 [3]: 40.7 µM
11 | O=c1oc2cc(OS(=O)(=O)c3ccc(C(F)(F)F)cc3)ccc2c2c1CCCCC2 |  | 0.00645 µM | > 100 µM |  | inhibition [8]: Active; inhibition [9]: Dose-dependent effect; inhibition [10]: Active; Ratio IC50 [11]: 5.24; inhibition (INH) [5]: 91.48%; inhibition at 5 µM ([1]; RAW264.7, 24 h): 65.8%; IC50 [3]: 3.84 µM; inhibition [12]: inactive
12 | NS(=O)(=O)Oc1ccc2c3c(c(=O)oc2c1)CCCCC3 [IROSUSTAT] |  | 0.081 µM |  |  | IC50 [13]: 85.8 µM; inhibition [13]: Dose-dependent effect; inhibition [2]: Dose-dependent effect
13 | CS(=O)(=O)Oc1ccc2c3c(c(=O)oc2c1)CCCCC3 | Active |  | 90.8 µM | Active | 
14 | CS(=O)(=O)Nc1ccc([N+](=O)[O-])cc1OC1CCCCC1 [NS-398] |  | 0.00701 µM |  |  | inhibition [14]: Active
15 | CS(=O)(=O)Oc1ccc2c3c(c(=O)oc2c1)CCCCCC3 | Active |  | 24.5 µM | Active | 
16 | CCCS(=O)(=O)Oc1ccc2c3c(c(=O)oc2c1)CCCCC3 | Active |  | 23.9 µM | Active | 
17 | CCS(=O)(=O)Oc1ccc2c3c(c(=O)oc2c1)CCCCCC3 | Active |  | 21.5 µM | Active | 
